“Also recorded” adds a separate entry of the source. Blank lines part the entries; values can stand above or below the compound they belong to.
Experiments:
proMMP-9 [1] = target: T1, proMMP-9 (Homo sapiens, UniProt P14780); test: Saturated transfer difference; format: binding; details: compound:protein 38:1 (300 µM:8 µM), 4 °C
[2] = system: HT1080 cells on chicken embryo CAM; test: Chorioallantoic membrane; format: in vivo; details: final concentration estimated 0.5 μM, 4-day incubation, vs DMSO and 1f
Method in brief: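 Fertilized white chicken eggs were incubated 3 days at 37 °C and 70% humidity, then cultured ex ovo in Petri dishes. HT1080 cells adsorbed onto a gelatin sponge were implanted on the CAM. Compound was added from a 100 μM stock (estimated final 0.5 μM); DMSO served as control. Blood vessels surrounding the sponge were counted on day 4 at 37 °C.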

[3] = system: EGFR-CD44 and EGFR-β1 integrin; test: Co-immunoprecipitation of endogenous EGFR in HT1080 cells; format: cell-based, human; details: 50 μM
COS-1 cells = test: MTT cell viability, COS-1 cells; format: cell-based, monkey; details: 24 h
Method in brief: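 COS-1 cells stably expressing vector control or proMMP-9 cDNA were treated 24 h with DMSO, 50 μM compound, or 100 nM staurosporine (positive control for acute toxicity). Viability was assessed by MTT.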

[4] = system: HT1080 fibrosarcoma cells; test: Chronic toxicity in HT1080 fibrosarcoma cells; format: cell-based, human; details: 100 μM, retreated every 3 days for 9 days; data not shown
Method in brief: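 HT1080 cells were cultured in complete medium with or without compound, with medium and compound replaced repeatedly over 9 days. Viability was measured daily by MTT: 4 h at 37 °C, then formazan solubilised and absorbance read at 570 nm.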

[5] = system: EGFR, AKT, Erk1/2, Src, FAK, PAX phosphorylation; test: Immunoblot of downstream signaling phosphorylation in HT1080 cells; format: cell-based, human; details: 50 μM
Method in brief: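 HT1080 cells transiently expressing Myc-tagged MMP-9 were treated with 50 μM compound. Lysates were run on 10% SDS-PAGE and immunoblotted for phospho-Src Tyr418, phospho-FAK Tyr576/577 and phospho-PAX Tyr118.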

proMMP-9/MMP-2PEX = test: Tryptophan fluorescence binding assay with chimera proMMP-9/MMP-2PEX; set-up: species or system human; details: chimera with MMP-2 PEX domain, 0.5 μM
Method in brief: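 Purified recombinant chimera (0.5 μM) was titrated with test compound in TNC buffer (50 mM Tris-HCl, 10 mM CaCl2, pH 7.5). A buffer-only addition served as the protein stability control. After each addition the sample was stirred 1 min at RT, excited at 280 nm, and scanned 300–425 nm, averaging three scans. Kd was fitted to ΔF/ΔFMax, where ΔF is the emission shift in nm.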

proMMP-2 = target: T2, proMMP-2 (Homo sapiens, UniProt P08253); test: Saturated transfer difference; format: binding; details: compound:protein 38:1 (300 µM:8 µM), 4 °C
T2 sequence (P08253 30-660 limits assumed): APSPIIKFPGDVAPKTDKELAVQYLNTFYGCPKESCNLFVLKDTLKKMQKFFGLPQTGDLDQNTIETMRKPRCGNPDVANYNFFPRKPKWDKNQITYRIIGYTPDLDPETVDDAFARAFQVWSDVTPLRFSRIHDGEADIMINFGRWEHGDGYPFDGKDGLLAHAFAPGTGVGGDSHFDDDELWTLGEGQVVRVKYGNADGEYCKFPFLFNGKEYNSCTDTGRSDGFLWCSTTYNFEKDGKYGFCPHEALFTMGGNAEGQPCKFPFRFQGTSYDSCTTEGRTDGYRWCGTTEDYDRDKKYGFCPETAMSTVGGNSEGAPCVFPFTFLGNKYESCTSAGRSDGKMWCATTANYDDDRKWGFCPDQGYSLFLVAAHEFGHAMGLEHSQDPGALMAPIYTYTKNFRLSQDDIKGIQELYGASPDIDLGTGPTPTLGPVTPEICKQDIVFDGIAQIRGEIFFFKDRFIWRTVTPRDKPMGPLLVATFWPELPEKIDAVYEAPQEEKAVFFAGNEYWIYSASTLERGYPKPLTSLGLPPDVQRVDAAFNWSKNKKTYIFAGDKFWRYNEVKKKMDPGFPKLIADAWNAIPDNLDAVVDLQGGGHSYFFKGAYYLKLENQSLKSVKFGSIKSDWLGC

[6] = system: proMMP-14 expressing COS-1 cells; test: Two-dimensional dot migration assay, COS-1 cells expressing proMMP-14; format: cell-based, monkey; details: 50 μM
Method in brief: (§1)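 COS-1 cells expressed vector pQCXIP, proMMP-2, proMMP-9 or proMMP-14 (polyethylenimine transfection, 48 h at 37 °C); expression was checked by immunoblot of lysates and serum-free medium. Cells were mixed 1:1 with neutralized type I collagen (3 mg/mL) on ice, and 1 μL dots (1 × 10^7 cells/mL) were set. Dots were covered with complete medium ± 50 μM compound for 18 h, then fixed and DAPI-stained, and migrated cells were counted.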

proMMP-9 [7] = target: T1, proMMP-9; test: Tryptophan fluorescence blue-shift binding assay with proMMP-9
HT1080 cells [8] = test: Immunofluorescence of HT1080 cells; format: cell-based, human; details: for MMP-9 cell surface localization: 50 μM; for formation of FAK and PAX adhesion junctions: 50 μM overnight
Method in brief: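 HT1080 cells were fixed in 4% paraformaldehyde/PBS and blocked in 5% BSA/PBS. Staining used anti-MMP-9 (anti-rabbit Alexa 488) with anti-α4 and/or anti-β1 integrin (anti-mouse Alexa 568), or anti-p-FAK Tyr576/577 (Alexa 568) and anti-p-PAX Tyr118 (Alexa 488). Nuclei were counterstained with DAPI, and images were taken by two-photon laser-scanning confocal microscopy.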

HT1080 cells [9] = test: Cellular adhesion assay on collagen or fibronectin; format: cell-based, human; details: 30 min at 37 °C
Method in brief: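 HT1080 cells seeded in 96-well plates coated with a thin layer of collagen or fibronectin (5 μg/mL in PBS). Cells were held 30 min at 37 °C with test compound. Wells were then washed and the cells fixed in 4% paraformaldehyde and stained with DAPI. Adherent cells were imaged and counted automatically.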

[10] = system: HT1080 fibrosarcoma cells; test: Two-dimensional dot migration assay, HT1080 cells; format: cell-based, human; details: 50 µM, relative to control groups
APMA-activated MMP-9 = APMA-activated MMP-9 (Homo sapiens, UniProt P14780); test: Fluorogenic peptide assay of MMP-9 catalytic activity; format: biochemical; details: 10 μM fluorogenic peptide, 2 h; for inhibition of MMP-9 catalytic activity: 50 μM compound
Sequence of APMA-activated MMP-9 (P14780 107-707 limits assumed): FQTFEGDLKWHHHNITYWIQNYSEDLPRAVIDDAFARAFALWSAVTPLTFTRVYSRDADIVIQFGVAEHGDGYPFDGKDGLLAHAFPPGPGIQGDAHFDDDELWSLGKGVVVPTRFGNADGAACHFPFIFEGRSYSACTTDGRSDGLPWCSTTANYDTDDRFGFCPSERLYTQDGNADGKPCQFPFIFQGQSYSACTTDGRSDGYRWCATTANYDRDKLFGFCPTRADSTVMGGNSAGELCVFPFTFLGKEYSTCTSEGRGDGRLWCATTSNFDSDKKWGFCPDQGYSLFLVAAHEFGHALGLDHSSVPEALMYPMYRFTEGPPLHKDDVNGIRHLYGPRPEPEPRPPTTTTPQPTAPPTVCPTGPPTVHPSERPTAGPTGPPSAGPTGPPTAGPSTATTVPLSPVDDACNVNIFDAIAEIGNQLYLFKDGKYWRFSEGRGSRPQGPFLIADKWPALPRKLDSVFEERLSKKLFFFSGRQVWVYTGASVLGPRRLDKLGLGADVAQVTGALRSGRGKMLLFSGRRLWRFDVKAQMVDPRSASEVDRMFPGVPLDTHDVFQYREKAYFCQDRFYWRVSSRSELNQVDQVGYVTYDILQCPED
Method in brief: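 Recombinant proMMP-9 was activated overnight at 37 °C in TNC buffer with 1 mM APMA. […] Fluorescence (ex 320/em 405 nm) was read every 10 min over 2 h.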

[11] = system: HT1080 cells on chicken embryo CAM; test: Chorioallantoic membrane; format: in vivo; details: final concentration estimated 0.5 μM, 7-day incubation, vs DMSO and 1f
Method in brief: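 Ex ovo chick embryos were inoculated at day 10 with pretreated GFP-expressing HT1080 cells in a 3 mg/mL collagen solution seeded atop the CAM. Compound was added from a 100 μM stock (estimated final 0.5 μM), with DMSO control. After 7 days at 37 °C, CAM segments were formalin-fixed, OCT-embedded, cut at 6 μm and H&E stained. GFP+ cells were scored by fluorescence microscopy.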

[12] = system: proMMP-2 expressing COS-1 cells; test: Two-dimensional dot migration assay, COS-1 cells expressing proMMP-2; format: cell-based, monkey; details: 50 μM
Method in brief: as §1

MMP-9 = details: cited from earlier work
[13] = system: proMMP-9-mediated cancer cell migration; details: in vitro; cited from earlier work
closely related MMPs = details: cited from earlier work
cancer metastasis = details: in vivo mouse xenograft model; cited from earlier work

T1 sequence (P14780 20-707 limits assumed): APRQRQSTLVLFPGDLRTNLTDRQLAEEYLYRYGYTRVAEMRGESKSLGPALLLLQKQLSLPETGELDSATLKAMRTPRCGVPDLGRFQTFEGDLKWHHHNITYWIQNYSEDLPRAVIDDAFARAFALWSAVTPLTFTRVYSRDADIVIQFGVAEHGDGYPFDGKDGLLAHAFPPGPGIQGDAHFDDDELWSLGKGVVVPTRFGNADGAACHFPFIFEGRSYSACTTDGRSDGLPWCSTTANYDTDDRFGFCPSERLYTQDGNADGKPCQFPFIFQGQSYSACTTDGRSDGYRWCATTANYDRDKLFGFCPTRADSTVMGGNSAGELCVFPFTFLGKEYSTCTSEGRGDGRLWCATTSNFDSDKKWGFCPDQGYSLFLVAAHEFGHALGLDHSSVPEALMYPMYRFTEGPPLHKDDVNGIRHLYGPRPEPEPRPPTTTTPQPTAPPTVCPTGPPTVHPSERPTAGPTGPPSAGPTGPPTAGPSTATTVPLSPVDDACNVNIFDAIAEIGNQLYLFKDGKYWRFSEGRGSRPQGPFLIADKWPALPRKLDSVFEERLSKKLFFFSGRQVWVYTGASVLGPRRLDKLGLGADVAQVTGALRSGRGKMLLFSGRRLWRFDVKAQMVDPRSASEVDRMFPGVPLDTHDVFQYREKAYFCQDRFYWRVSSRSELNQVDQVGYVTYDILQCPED

Compound: O=C(CCCSc1nc2c(c(=O)[nH]1)CCCC2)Nc1ccc(F)cc1 [Compound 3c, N-(4-Fluorophenyl)-4-(4-oxo-3,4,5,6,7,8-hexahydroquinazolin-2-ylthio)butanamide]
- STD NMR peaks (proMMP-9 [1]): STD peaks were observed in the presence of proMMP-9
- angiogenic potential of HT1080 cells (neovascularization) [2]: reduces angiogenesis; also recorded: significantly reduced the angiogenic potential
- interaction between EGFR-CD44 and EGFR-β1 integrin [3]: Decreased interaction between EGFR-CD44 and EGFR-β1 integrin
- decrease in cell growth (COS-1 cells; 50 μM, nonstatistically significant): 8%
- cell death (chronic toxicity) [4]: No cell death was observed
- phosphorylation of Src Tyr418 and downstream FAK Tyr576/577 and PAX Tyr118 [5]: reduced Src^Tyr418 phosphorylation
- shift in tryptophan fluorescence upon titration (proMMP-9/MMP-2PEX): no shift in fluorescence was observed
- STD NMR peaks (proMMP-2): not in the presence of proMMP-2
- inhibition of proMMP-14 mediated cell migration [6]: lack of inhibition
- binding affinity relative to parent compound 1a (proMMP-9 [7]; Kd comparison): four times tighter
- maximal λMax shift (proMMP-9 [7]; after treatment with 25 μM inhibitor, ex 280 nm): 9 nm
- Kd (proMMP-9 [7]; tryptophan fluorescence, purified recombinant proMMP-9 0.5 μM, TNC buffer pH 7.5): 320 nM
- MMP-9 cell surface localization (HT1080 cells [8]): loss of MMP-9 from the cell surface
- formation of FAK and PAX adhesion junctions (HT1080 cells [8]): decrease in the formation of FAK and PAX adhesion junctions
- cell adhesion to collagen or fibronectin (HT1080 cells [9]; 50 µM): inhibited cellular adhesion
- inhibition of migration [10]: the same inhibition potency was observed
- inhibition of MMP-9 catalytic activity (APMA-activated MMP-9): No inhibition of the catalytic activity was observed
- invasion of CAM tissue by HT1080 cells [11]: blocks cancer cell invasion of the basement membrane; also recorded: reduced invasion of CAM tissue
- inhibition of proMMP-2 mediated cell migration [12]: lack of inhibition

Compound: CCCc1cc(=O)nc(SCC(=O)Nc2ccc(OC(F)F)cc2)[nH]1 [Compound 1a, N-(4-Difluoromethoxyphenyl)-2-(4-oxo-6-propyl-1,4-dihydropyrimidin-2-ylthio)acetamide]
- inhibition of MMP-9 enzymatic activity (MMP-9): did not inhibit MMP-9 enzymatic activity
- angiogenic potential of HT1080 cells (neovascularization) [2]: significantly reduced the angiogenic potential
- proMMP-9-mediated cancer cell migration and proliferation [13]: inhibited proMMP-9-mediated cancer cell migration and proliferation
- binding to closely related MMPs (closely related MMPs): does not bind to closely related MMPs
- phosphorylation of Src Tyr418 and downstream FAK Tyr576/577 and PAX Tyr118 [5]: reduced Src^Tyr418 phosphorylation
- MMP-9 cell surface localization (HT1080 cells [8]): loss of MMP-9 from the cell surface
- formation of FAK and PAX adhesion junctions (HT1080 cells [8]): decrease in the formation of FAK and PAX adhesion junctions
- cell adhesion to collagen or fibronectin (HT1080 cells [9]; 50 µM): inhibited cellular adhesion
- inhibition of migration [10]: the same inhibition potency was observed
- inhibition of MMP-9 catalytic activity (APMA-activated MMP-9): No inhibition of the catalytic activity was observed
- cancer metastasis (cancer metastasis): effectively prevented cancer metastasis
- invasion of CAM tissue by HT1080 cells [11]: reduced invasion of CAM tissue

- substrate cleavage by activated MMP-9 (APMA-activated MMP-9; 250 nM Marimastat): no substrate cleavage was observed
Compound: CNC(=O)[C@@H](NC(=O)[C@H](CC(C)C)[C@H](O)C(=O)NO)C(C)(C)C [Marimastat, reference compound]
- formation of focal adhesion contact sites (HT1080 cells [8]; 80 nM marimastat): did not prevent the formation of focal adhesion contact sites
- cell adhesion to collagen or fibronectin (HT1080 cells [9]; 80 nM Marimastat): no observable effect on cell attachment

Compound: CN[C@@H]1C[C@H]2O[C@@](C)([C@@H]1OC)n1c3ccccc3c3c4c(c5c6ccccc6n2c5c31)C(=O)NC4 [STS, staurosporine, reference compound]
- cell death (COS-1 cells; 100 nM, positive control): Significant cell death

— publication PMC5697452 (ACS Chemical Biology, 2017)
